SR-BI HDL uptake: mouse SR-BI HDL lipid transfer inhibition; AID 488896; hit rate 0.96% among 320,000; Q61009; ldlA[mSR-BI] CHO cells, DiI-HDL uptake fluorescence, 3 h; inhibition, % at 12.5 µM;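 active = mean replicate inhibition of at least 70% and a set share of replicates each scoring 70 or more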;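 also: 0% = median of neutral control wells and 100% = median of positive control wells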
JMJD2C inh: blocks human GASC-1 demethylase activity | Q9H3R0 | GST-JMJD2C(1-420) H3K9me3 demethylation, DELFIA europium | inhibition, % at 2.35 µM | hit rate 0.069% among 330,000;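 active = more than half of a compound's replicate wells show inhibition beyond 50%, single wells judged on their own value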;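 also: signal counts dimethyl H3K9 product captured on neutravidin plate; 0% = median of DMSO wells and 100% = 0.3 times that DMSO median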
Target sequence (Q9H3R0 1-420 limits assumed): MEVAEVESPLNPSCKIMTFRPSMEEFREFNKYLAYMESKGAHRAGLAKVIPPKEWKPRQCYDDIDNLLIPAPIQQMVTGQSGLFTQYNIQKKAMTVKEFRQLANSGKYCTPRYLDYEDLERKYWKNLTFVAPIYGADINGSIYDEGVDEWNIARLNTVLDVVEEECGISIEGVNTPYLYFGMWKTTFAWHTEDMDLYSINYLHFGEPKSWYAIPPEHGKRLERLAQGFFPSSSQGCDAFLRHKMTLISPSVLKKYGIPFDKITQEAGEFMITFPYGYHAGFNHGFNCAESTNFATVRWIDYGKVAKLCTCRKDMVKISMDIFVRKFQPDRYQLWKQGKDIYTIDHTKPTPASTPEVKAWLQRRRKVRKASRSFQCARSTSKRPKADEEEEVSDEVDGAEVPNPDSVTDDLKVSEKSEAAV
FXN GAA850 act: increases GAA850 frataxin promoter reporter activity | HEK293 lucGAA850 FXN promoter luciferase reporter, 24 h; percent of 10 µM SAHA response | activation, % at 6 µM | hit rate 0.56% among 360,000;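 active = activation above the average of all compounds screened plus 3 SD, cutoff fixed separately per campaign, cut at about 7.5% in these data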;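 also: 0% = DMSO wells and 100% = 10 µM SAHA wells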
AHR act: activators of human aryl hydrocarbon receptor; P35869; AHR-responsive luciferase reporter cells, luminescence; activation, % at 5 µM; hit rate 2.5% among 320,000; in the data active = activation above about 47%;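 also: 0% = vehicle wells and 100% = reference agonist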
SR-BI uptake up: activators of SR-BI mediated HDL lipid uptake | CHO ldlA[mSR-BI] cells, DiI-HDL uptake fluorescence, 3 h; 100 = double the neutral-control signal | hit rate 0.096% among 320,000 | activation, % at 12.5 µM;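 active = mean replicate activation of at least 60% and every replicate at or above 60%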;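 also: 0% = median plate neutral-control signal and 100% = twice that signal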
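Material – SR-BI-overexpressing, LDLR-lacking CHO cells · Medium – BSA-supplemented, HEPES-buffered Ham's F12, pH 7.4 · Doses – single concentration · Times – compound with DiI-HDL co-incubation, 3 h at 37 °C · Measured by – bottom-read fluorescence, 550/595 nm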
Starred values were filed as active, the others as inactive; i = inactive; · = no result shown. Rows were chosen to be rich in hits. Some 3.7% of all compounds tested hit in one or more screens of this group.

SMILES	SR-BI HDL uptake	JMJD2C inh	FXN GAA850 act	AHR act	SR-BI uptake up
Oc1c(Cl)cc(Cl)cc1C1=NNC(c2ccc(Cl)cc2)C1 (configuration not stated)	84*	·	2	·	-84
CC1(C)CC(=O)C=C(c2ccc(COC(=O)C(c3ccccc3)c3ccccc3)cc2)C1=O	·	·	0	·	·
O=c1[nH]cnc2c1c(-c1ccccc1)cn2-c1ccc(Br)cc1	13	-11	1	-2	-13
Cc1cc(NC(=O)CCS(=O)(=O)c2nc(-c3ccccc3)cc(C(F)(F)F)n2)no1	-7	10	4	5	7
CCC1Oc2ccccc2N(CC(=O)N2CC(C)CC(C)C2)C1=O (configuration not stated)	·	·	-3	·	·
c1ccc(C(c2ccccc2)N2CCN(c3nc4ccccc4n4cnnc34)CC2)cc1	·	-4	·	0	·
CCCC(C)C(=O)Nc1nc(C)c(-c2csc(Nc3ccc(Cl)cc3)n2)s1 (configuration not stated)	85*	11	-1	79*	-85
CCCCC(=O)Nc1nc2c(s1)COc1ccccc1-2	3	-20	1	49*	-3
Clc1ccc(-c2nnc3sc(-c4ccc(Br)o4)nn23)c(Cl)c1	-6	1	1	42	6
O=C(Nc1cc2c3c(c1)CC(=O)N3CCC2)c1ccccc1Br	62	25	3	5	-62
O=C(Nc1cccc(C(F)(F)F)c1)C1Cc2c(-c3ccccc3)ccnc2O1 (configuration not stated)	·	·	0	·	·
COc1c2ccoc2c(OC[C@@H](O)C(C)(C)O)c2oc(=O)ccc12	-13	-11	-1	50*	13
CSc1nc(C)cc(SCC(=O)N/N=C/c2ccccc2)n1	-12	3	1	71*	12
Cc1cc(C(=O)CCl)c(C)n1CCc1ccccc1	·	9	·	61*	·
CCN1CCN(C(c2cccs2)C(C)NC(=S)Nc2cccc(C)c2C)CC1 (configuration not stated)	·	2	-1	0	·
COc1c(F)c(F)c(C(=O)Nc2ccccc2N2CCN(C(C)=O)CC2)c(F)c1F	50	-5	-1	50*	-50
Cc1ccc(-n2c(-c3ccc(Cl)cc3Cl)n[nH]c2=S)cc1	5	0	2	4	-5
COc1ccc(NC(=O)c2cc(-c3ccncc3)nc3ccccc23)c(OC)c1	68	1	0	56*	-68
COc1ccc(C(=O)CSc2nccn2C)cc1	·	-3	4	19	·
COc1cc(NC(=O)c2cccc(Cl)c2)ccc1NC(=O)c1cccs1	75*	8	1	25	-75
O=C(Nc1ccccc1)Nc1ccc(Br)c(Cl)c1	12	-2	-1	67*	-12
Oc1csc(Cc2nc(-c3ccccc3F)cs2)n1	18	6	3	8	-18
CN(C)CCNC=C(C(=O)Nc1ccc(Cl)cc1Cl)C(=O)Nc1ccc(Cl)cc1Cl	-82	-12	0	-2	82*
O=C(O)C(O)(c1ccccc1)C(O)c1ccccc1 (configuration not stated)	-26	-21	1	-1	26
COc1ccc2nc(C)c3c(c2c1)OC(C(C)(Cl)Br)C3 (configuration not stated)	71*	6	2	4	-71
SMILES	SR-BI HDL uptake	JMJD2C inh	FXN GAA850 act	AHR act	SR-BI uptake up
COc1ccccc1CN1CC(C(=O)NCc2cnn(C)c2)CCC1=O (configuration not stated)	15	3	2	1	-15
COCCCNS(=O)(=O)c1ccc(C)cc1	1	-32	2	0	-1
CCC(C)Sc1ccc(-c2nc3ccc(C)cn3c2NCc2ccccc2)cc1 (configuration not stated)	13	·	0	3	-13
O=C(NCc1ccc(F)cc1)c1ccc(N2CCc3ccccc32)c([N+](=O)[O-])c1	·	-4	-1	-1	·
O=C(Nc1cc(Cl)c(Cl)cc1Cl)c1cccnc1	19	12	1	40	-19
COc1cc(OC)cc(C(=O)Nc2cc(NC(=O)c3ccco3)ccc2OC)c1	64	11	-1	55*	-64
COc1cccc(N(CC(=O)NC2CCCCC2)C(=O)Cn2nnc(-c3ccc(C)o3)n2)c1	24	-6	1	·	-24
CC(=O)c1sc2nc(-c3cccs3)cc(C(F)(F)F)c2c1N	72*	-3	-1	34	-72
Cc1ccc(/C=N/NC(=O)c2ccc(-n3cnnn3)cc2)cc1	13	-2	-3	-3	-13
Cc1ccc(NC(=O)c2ccc(Cl)c(S(=O)(=O)Nc3c(C)n(C)n(-c4ccccc4)c3=O)c2)cc1Cl	73*	·	0	·	-73
O=C(CCN1CCCCC1=O)NC1CCCN(Cc2ccc(Cl)cc2)C1 (configuration not stated)	-3	2	2	-4	3
CCCC(=O)Nc1nn(C)c2nc3c(C)cccc3cc12	34	31	0	8	-34
CC(C)(O)C#Cc1ccc(C(=O)N2CCN(c3ccc(Cl)cc3)CC2)cc1	-15	-4	2	1	15
Nc1nc(NCC2CCCO2)nc(Nc2ccc(F)cc2)c1[N+](=O)[O-] (configuration not stated)	19	0	2	76*	-19
Cc1ccc(NC(=O)CN2C(=O)N/C(=C/c3ccc(N4CCOCC4)cc3)C2=O)cc1	5	5	6	58*	-5
COc1ccc(/C=N/Nc2nnc(-c3ncc[nH]3)c3ccccc23)cc1	3	-4	0	62*	-3
Cn1ncc([N+](=O)[O-])c1C(=O)Nc1ccc(-c2ccccc2)cc1	20	10	1	73*	-20
Cc1cc(NC(=O)c2cc(-c3ccccc3C)nc3ccccc23)no1	45	-3	1	28	-45
Clc1ccccc1CSc1cc2c(nn1)-c1ccccc1CC2	15	-1	3	72*	-15
COc1ccc(NCC(=O)N/N=C/c2cc([N+](=O)[O-])ccc2N2CCCC2)cc1	86*	1	4	20	-86
Cn1c(=O)c2c(SCc3cccnc3)nc(CC(C)(C)C)nc2n(C)c1=O	2	4	0	2	-2
O=C(c1ccco1)N1CCN(C(=O)C2CCCc3c2[nH]c2ccc(Cl)cc32)CC1 (configuration not stated)	83*	19	-4	-3	-83
O=C(NCc1cccc(F)c1)C1CCN(S(=O)(=O)Cc2ccccc2)CC1	-7	73*	1	2	7
Cc1ccc(N/C=C/C(=O)c2ccco2)c(O)c1	·	-5	5	18	·
O=C(O)c1ccccc1C(=O)NNc1ccc(Cl)cc1	-42	8	2	40	42
COc1cc2ncnc(NCCCN3CCOCC3)c2cc1OC	-17	21	1	0	17
